# ChEMBL document CHEMBL4765291, “Design, synthesis and biological evaluation of novel 3,4-dihydro-2(1H)-quinolinone derivatives as potential chitin synthase inhibitors and antifungal agents” (Eur J Med Chem, 2020)
# Assays:
# Escherichia coli = assay: Antibacterial activity against Escherichia coli JM 109
# Candida albicans [1] = assay: Synergistic antifungal activity against Candida albicans ATCC 76615 assessed as fractional inhibitory concentration index in presence of fluconazole by checkerboard method; type: functional
# Procedure, shortened: (§1)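 Checkerboard combined with two-fold broth dilution, pairing test compound with fluconazole or polyoxin B. FIC index = (MIC A combined/MIC A alone) + (MIC B combined/MIC B alone); >2 antagonistic, 1–2 additive, ≤1 synergistic. Three independent repeats.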
# Candida albicans [2] = assay: Antifungal activity against Candida albicans ATCC 76615 incubated for 48 hrs by two-fold broth dilution analysis; type: functional
# Procedure, shortened: (§2)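 Stock solutions in DMSO, diluted to 0.25–512 µg/mL; two-fold serial broth dilution in 96-well plates. Fungi grown on modified Sabouraud chloramphenicol agar (1% peptone, 2% glucose, […]). Incubated 48 h at 37 °C, then MIC (µg/mL) recorded. Fluconazole and polyoxin B as positive controls; each group tested in triplicate.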
# Candida albicans [3] = assay: Antifungal activity against Candida albicans ATCC 90023 incubated for 48 hrs by two-fold broth dilution analysis; type: functional
# Procedure, shortened: as §2
# Aspergillus flavus [4] = assay: Synergistic antifungal activity against Aspergillus flavus ATCC 16870 assessed as fractional inhibitory concentration index in presence of fluconazole by checkerboard method; type: functional
# Procedure, shortened: as §1
# Candida albicans [5] = assay: Synergistic antifungal activity against Candida albicans ATCC 90023 assessed as fractional inhibitory concentration index in presence of fluconazole by checkerboard method; type: functional
# Procedure, shortened: as §1
# Aspergillus fumigatus [6] = assay: Synergistic antifungal activity against Aspergillus fumigatus GIMCC 3.19 assessed as fractional inhibitory concentration index in presence of Polyoxin B by checkerboard method; type: functional
# Procedure, shortened: as §1
# Pseudomonas aeruginosa = assay: Antibacterial activity against Pseudomonas aeruginosa ATCC 9027; type: functional
# Procedure, shortened: (§3)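 Two-fold serial broth dilution in 96-well plates following National Committee standards; compounds tested at different concentrations. Medium: beef extract peptone (1% peptone, 0.3% beef extract, 0.5% NaCl). Incubation 18–24 h. MIC recorded; streptomycin and norfloxacin as control drugs; each group tested in triplicate.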
# [7] = Inhibition of Candida tropicalis ATCC 750 chitin synthase using UDP-GlcNAc as substrate
# Procedure, shortened: (§4)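 Chitin synthase prepared from C. tropicalis ATCC 750 by low- and high-speed centrifugation. DMSO stocks (10 mg/mL) diluted in 50 mM Tris-HCl pH 7.5; test concentrations 300–9.375 µg/mL. Chitin synthesized in WGA-coated wells, bound with WGA-HRP, washed, developed with TMB/H2O2, stopped with 2 M H2SO4, OD read. Duplicate; polyoxin B positive control.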
# Candida tropicalis = assay: Inhibition of Candida tropicalis ATCC 750 chitin synthase at 300 ug/ml using UDP-GlcNAc as substrate relative to control; settings: dose 300.0 µg/ml
# Procedure, shortened: as §4
# Bacillus subtilis = assay: Antibacterial activity against Bacillus subtilis ATCC 6633; type: functional
# Procedure, shortened: as §3
# Cryptococcus neoformans [8] = assay: Antifungal activity against Cryptococcus neoformans ATCC 32719 incubated for 48 hrs by two-fold broth dilution analysis; type: functional
# Procedure, shortened: as §2
# Candida albicans [9] = assay: Synergistic antifungal activity against Candida albicans ATCC 76615 assessed as fractional inhibitory concentration index in presence of Polyoxin B by checkerboard method; type: functional
# Procedure, shortened: as §1
# Candida albicans [10] = assay: Synergistic antifungal activity against Candida albicans ATCC 90023 assessed as fractional inhibitory concentration index in presence of Polyoxin B by checkerboard method; type: functional
# Procedure, shortened: as §1
# Staphylococcus aureus [11] = assay: Antibacterial activity against Staphylococcus aureus ATCC 25923; type: functional
# Procedure, shortened: as §3
# Cryptococcus neoformans [12] = assay: Synergistic antifungal activity against Cryptococcus neoformans ATCC 32719 assessed as fractional inhibitory concentration index in presence of fluconazole by checkerboard method; type: functional
# Procedure, shortened: as §1
# Aspergillus flavus [13] = assay: Antifungal activity against Aspergillus flavus ATCC 16870 incubated for 48 hrs by two-fold broth dilution analysis; type: functional
# Procedure, shortened: as §2
# Proteus vulgaris = assay: Antibacterial activity against Bacillus proteus ATCC 8427; type: functional
# Procedure, shortened: as §3
# Aspergillus flavus [14] = assay: Synergistic antifungal activity against Aspergillus flavus ATCC 16870 assessed as fractional inhibitory concentration index in presence of Polyoxin B by two-fold broth dilution checkerboard method; type: functional
# Procedure, shortened: as §1
# Cryptococcus neoformans [15] = assay: Synergistic antifungal activity against Cryptococcus neoformans ATCC 32719 assessed as fractional inhibitory concentration index in presence of Polyoxin B by checkerboard method; type: functional
# Procedure, shortened: as §1
# Aspergillus fumigatus [16] = assay: Antifungal activity against Aspergillus fumigatus GIMCC 3.19 incubated for 48 hrs by two-fold broth dilution analysis; type: functional
# Procedure, shortened: as §2
# Staphylococcus aureus [17] = assay: Antibacterial activity against methicillin-resistant Staphylococcus aureus N. 315; type: functional
# Procedure, shortened: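 Two-fold serial broth dilution in 96-well plates per national clinical standard; beef extract peptone medium (1% peptone, 0.3% beef extract, 0.5% NaCl, […]). Compounds from DMSO stock diluted to test concentrations; incubation 18–24 h. MIC recorded; each group tested independently in triplicate.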
# Aspergillus fumigatus [18] = assay: Synergistic antifungal activity against Aspergillus fumigatus GIMCC 3.19 assessed as fractional inhibitory concentration index in presence of fluconazole by checkerboard method; type: functional
# Procedure, shortened: as §1
# [19] = Noncompetitive inhibition of Candida tropicalis ATCC 750 chitin synthase using […] as substrate by Lineweaver-Burk plot
# Procedure, shortened: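 Same WGA-capture chitin synthase assay, run with UDP-GlcNAc at 0.5, 1.0, 1.5 and 2.0 mM and inhibitor at 0, 0.032, 0.126 and 0.25 mM. Inhibition type read from Lineweaver-Burk plots; Ki taken from the intersection of the lines.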
Structure (SMILES),MIC (Escherichia coli),fractional inhibitory concentration index (FICI) (Candida albicans [1]),MIC (Candida albicans [2]),MIC (Candida albicans [3]),fractional inhibitory concentration index (FICI) (Aspergillus flavus [4]),fractional inhibitory concentration index (FICI) (Candida albicans [5]),fractional inhibitory concentration index (FICI) (Aspergillus fumigatus [6]),MIC (Pseudomonas aeruginosa),IC50 [7],inhibition (Candida tropicalis),MIC (Bacillus subtilis),MIC (Cryptococcus neoformans [8]),fractional inhibitory concentration index (FICI) (Candida albicans [9]),fractional inhibitory concentration index (FICI) (Candida albicans [10]),MIC (Staphylococcus aureus [11]),fractional inhibitory concentration index (FICI) (Cryptococcus neoformans [12]),MIC (Aspergillus flavus [13]),MIC (Proteus vulgaris),fractional inhibitory concentration index (FICI) (Aspergillus flavus [14]),fractional inhibitory concentration index (FICI) (Cryptococcus neoformans [15]),further results
COc1ccccc1NC(=O)/C=C/C(=O)NC1Cc2ccccc2NC1=O (configuration not stated),256 µg/mL,0.75,1 µg/mL,1 µg/mL,1,0.5,0.375,512 µg/mL,160 µM,82.3%,256 µg/mL,8 µg/mL,0.5,0.375,128 µg/mL,0.5,2 µg/mL,256 µg/mL,0.75,1,MIC (Aspergillus fumigatus [16]): 4 µg/mL; MIC (Staphylococcus aureus [17]): 256 µg/mL; fractional inhibitory concentration index (FICI) (Aspergillus fumigatus [18]): 0.375
Cc1cccc(NC(=O)/C=C/C(=O)NC2Cc3ccccc3NC2=O)c1 (configuration not stated),512 µg/mL,1.5,2 µg/mL,1 µg/mL,1.5,0.5,0.75,512 µg/mL,90 µM,78.3%,256 µg/mL,64 µg/mL,1,0.375,128 µg/mL,1.5,2 µg/mL,256 µg/mL,1,2,Ki [19]: 120 µM; MIC (Aspergillus fumigatus [16]): 4 µg/mL; MIC (Staphylococcus aureus [17]): 512 µg/mL; fractional inhibitory concentration index (FICI) (Aspergillus fumigatus [18]): 0.75
